Reference: ChEMBL document CHEMBL1130008, “Structure-based design of a potent, selective, and irreversible inhibitor of the catalytic domain of the erbB receptor subfamily of protein tyrosine kinases” (J Med Chem, 1997)

What was measured:
[1] = biological target: T1, Epidermal growth factor receptor (Homo sapiens, UniProt P00533); assay: (§1) Rate constant for inactivation of erbB-1 receptor of A431 human epidermoid carcinoma cells; assay type: cell-based, A-431
How it was run: (§2)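 A431 full-length erbB-1 preincubated with 0.1–25 µM nucleoside in kinase buffer lacking ATP for 1, 5, 15 or 30 min. 10 µM [32P]ATP then started a 10 min, 25 °C poly(Glu,Tyr) phosphorylation. Activity as % of control on semilog plots gave pseudo-first-order constants, fitted hyperbolically against concentration. Run in duplicate.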

[2] = biological target: T1, Epidermal growth factor receptor; assay: Half life for inactivation of erbB-1 receptor; how it was run: as §2
[3] = biological target: T1, Epidermal growth factor receptor; assay: Saturation rate constant for complex formation with human erbB-1 receptor; how it was run: as §2
[4] = biological target: Fibroblast growth factor receptor (Homo sapiens) (UniProt P22607+P11362+P22455+P21802); assay: Inhibition of human fibroblast growth factor receptor (FGF) at 50 uM (no effect); assay type: protein assay
Fibroblast growth factor receptor (Homo sapiens), sequence (P11362 whole entry, looked up): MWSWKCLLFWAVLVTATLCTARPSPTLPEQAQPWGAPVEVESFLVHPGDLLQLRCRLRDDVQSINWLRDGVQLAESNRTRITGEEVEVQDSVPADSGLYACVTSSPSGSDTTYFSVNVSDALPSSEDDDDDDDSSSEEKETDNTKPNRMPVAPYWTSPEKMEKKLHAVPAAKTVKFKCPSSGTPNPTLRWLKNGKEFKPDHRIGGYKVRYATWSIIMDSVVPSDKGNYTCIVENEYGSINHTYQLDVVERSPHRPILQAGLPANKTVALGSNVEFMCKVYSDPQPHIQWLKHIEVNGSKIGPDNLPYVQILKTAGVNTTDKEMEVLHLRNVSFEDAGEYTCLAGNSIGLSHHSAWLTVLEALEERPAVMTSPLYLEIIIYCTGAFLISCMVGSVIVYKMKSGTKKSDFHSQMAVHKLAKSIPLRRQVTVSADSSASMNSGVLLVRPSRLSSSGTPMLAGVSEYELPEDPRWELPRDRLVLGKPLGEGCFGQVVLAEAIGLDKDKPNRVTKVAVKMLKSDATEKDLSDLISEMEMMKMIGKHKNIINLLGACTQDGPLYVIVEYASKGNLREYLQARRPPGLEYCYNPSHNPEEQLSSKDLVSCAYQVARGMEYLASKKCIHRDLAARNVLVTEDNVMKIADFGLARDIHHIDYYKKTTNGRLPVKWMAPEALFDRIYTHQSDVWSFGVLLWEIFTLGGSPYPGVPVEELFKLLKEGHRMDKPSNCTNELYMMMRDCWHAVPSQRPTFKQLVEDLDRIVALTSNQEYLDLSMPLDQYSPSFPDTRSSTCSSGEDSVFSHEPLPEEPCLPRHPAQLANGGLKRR
Fibroblast growth factor receptor (Homo sapiens), sequence (P21802 whole entry, looked up): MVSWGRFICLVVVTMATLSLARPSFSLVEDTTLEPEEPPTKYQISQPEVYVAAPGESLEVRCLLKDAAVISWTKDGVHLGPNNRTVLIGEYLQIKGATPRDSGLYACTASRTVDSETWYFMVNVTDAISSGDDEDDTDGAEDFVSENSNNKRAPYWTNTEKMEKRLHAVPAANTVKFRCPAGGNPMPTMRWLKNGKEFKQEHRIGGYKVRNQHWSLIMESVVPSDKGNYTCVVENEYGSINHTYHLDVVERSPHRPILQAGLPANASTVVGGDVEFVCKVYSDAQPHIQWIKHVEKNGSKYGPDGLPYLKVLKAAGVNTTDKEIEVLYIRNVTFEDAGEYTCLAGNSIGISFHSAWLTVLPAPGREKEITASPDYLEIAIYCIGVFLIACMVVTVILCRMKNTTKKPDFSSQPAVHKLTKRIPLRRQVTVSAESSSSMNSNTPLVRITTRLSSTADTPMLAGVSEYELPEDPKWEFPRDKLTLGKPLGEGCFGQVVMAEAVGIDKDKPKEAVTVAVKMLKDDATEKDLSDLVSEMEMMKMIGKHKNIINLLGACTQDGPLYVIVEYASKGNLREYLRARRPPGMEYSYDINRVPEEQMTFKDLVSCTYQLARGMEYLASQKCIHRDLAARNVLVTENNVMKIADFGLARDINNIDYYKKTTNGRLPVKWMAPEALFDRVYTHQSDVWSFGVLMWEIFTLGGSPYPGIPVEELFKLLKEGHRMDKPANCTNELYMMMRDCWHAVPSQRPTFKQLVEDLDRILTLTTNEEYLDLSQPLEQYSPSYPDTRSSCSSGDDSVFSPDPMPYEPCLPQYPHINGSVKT
Fibroblast growth factor receptor (Homo sapiens), sequence (P22455 whole entry, looked up): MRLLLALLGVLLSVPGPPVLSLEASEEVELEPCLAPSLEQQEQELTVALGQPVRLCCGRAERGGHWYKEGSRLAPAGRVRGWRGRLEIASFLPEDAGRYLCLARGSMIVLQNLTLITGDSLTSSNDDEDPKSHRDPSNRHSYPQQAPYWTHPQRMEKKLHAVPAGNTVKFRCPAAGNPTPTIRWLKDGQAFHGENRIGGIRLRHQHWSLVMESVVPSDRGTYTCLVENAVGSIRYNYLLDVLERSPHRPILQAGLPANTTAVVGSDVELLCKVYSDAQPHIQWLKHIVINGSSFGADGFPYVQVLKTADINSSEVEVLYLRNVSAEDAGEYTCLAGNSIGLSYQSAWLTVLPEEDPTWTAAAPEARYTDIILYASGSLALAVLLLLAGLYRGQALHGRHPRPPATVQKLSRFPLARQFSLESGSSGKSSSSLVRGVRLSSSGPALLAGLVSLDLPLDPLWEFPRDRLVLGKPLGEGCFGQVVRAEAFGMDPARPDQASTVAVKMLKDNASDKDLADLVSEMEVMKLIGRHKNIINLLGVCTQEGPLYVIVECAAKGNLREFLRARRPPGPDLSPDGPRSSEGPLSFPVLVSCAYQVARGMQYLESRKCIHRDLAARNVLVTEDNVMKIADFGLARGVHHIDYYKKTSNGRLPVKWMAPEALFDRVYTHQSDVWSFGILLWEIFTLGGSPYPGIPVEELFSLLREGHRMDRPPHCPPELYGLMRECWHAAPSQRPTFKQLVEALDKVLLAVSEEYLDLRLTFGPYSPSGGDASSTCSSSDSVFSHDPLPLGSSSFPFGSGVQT
Fibroblast growth factor receptor (Homo sapiens), sequence (P22607 whole entry, looked up): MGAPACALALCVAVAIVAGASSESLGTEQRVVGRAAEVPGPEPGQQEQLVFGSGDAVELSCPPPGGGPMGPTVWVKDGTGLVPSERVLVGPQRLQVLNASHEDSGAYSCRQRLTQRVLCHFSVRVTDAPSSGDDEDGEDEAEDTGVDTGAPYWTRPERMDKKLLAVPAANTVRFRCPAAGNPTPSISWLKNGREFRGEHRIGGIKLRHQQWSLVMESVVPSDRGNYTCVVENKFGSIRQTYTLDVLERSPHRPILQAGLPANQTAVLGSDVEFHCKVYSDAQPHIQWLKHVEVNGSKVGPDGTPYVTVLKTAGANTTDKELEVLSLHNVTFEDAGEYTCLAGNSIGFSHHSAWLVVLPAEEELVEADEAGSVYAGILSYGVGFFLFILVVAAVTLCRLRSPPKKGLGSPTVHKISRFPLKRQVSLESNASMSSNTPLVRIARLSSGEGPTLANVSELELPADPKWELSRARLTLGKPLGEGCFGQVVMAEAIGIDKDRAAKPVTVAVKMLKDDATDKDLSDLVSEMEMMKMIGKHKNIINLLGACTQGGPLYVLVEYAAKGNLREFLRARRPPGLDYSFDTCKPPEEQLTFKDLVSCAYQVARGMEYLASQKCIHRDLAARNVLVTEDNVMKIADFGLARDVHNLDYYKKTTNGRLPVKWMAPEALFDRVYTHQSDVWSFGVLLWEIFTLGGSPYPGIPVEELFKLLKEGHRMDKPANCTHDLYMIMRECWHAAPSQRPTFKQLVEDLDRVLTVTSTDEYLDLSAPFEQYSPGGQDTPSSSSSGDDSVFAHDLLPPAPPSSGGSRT

[5] = biological target: T1, Epidermal growth factor receptor; assay: Second order rate constant for inactivation of erbB-1 receptor of A431 human epidermoid carcinoma cells; assay type: cell-based; conditions: A-431; how it was run: as §2
[6] = biological target: Platelet-derived growth factor receptor beta (Homo sapiens) (UniProt P09619); assay: Inhibition of human Platelet-derived growth factor receptor at 50 uM (no effect)
Platelet-derived growth factor receptor beta (Homo sapiens), sequence (P09619 whole entry): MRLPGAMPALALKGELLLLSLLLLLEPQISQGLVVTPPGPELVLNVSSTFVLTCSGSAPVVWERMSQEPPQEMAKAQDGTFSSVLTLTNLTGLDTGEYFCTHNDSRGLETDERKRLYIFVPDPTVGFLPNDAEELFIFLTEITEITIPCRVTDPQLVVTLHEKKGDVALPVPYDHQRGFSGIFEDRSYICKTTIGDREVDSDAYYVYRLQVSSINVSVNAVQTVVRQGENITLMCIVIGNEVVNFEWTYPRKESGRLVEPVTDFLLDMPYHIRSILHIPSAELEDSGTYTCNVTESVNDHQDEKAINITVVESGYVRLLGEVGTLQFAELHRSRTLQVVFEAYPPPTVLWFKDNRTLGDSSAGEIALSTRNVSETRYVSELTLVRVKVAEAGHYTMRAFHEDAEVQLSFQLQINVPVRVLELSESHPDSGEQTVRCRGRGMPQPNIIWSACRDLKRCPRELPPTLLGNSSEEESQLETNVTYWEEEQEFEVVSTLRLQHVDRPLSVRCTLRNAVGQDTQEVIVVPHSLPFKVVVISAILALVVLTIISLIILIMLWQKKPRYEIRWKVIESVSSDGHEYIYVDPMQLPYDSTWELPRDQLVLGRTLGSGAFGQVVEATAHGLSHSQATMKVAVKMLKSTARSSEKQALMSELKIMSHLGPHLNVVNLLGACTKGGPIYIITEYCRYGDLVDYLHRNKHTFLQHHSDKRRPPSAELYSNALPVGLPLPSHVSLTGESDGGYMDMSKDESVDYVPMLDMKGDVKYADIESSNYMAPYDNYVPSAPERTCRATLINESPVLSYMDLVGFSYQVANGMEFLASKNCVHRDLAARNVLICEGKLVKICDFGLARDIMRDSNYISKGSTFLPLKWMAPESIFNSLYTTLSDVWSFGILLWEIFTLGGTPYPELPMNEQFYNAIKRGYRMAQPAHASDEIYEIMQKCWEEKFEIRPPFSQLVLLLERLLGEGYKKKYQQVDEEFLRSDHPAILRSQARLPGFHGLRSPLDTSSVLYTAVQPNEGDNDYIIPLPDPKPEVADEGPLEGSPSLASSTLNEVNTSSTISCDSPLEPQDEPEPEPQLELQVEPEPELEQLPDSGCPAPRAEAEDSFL

[7] = biological target: T1, Epidermal growth factor receptor; assay: Inhibition of human erbB-1 receptor tyrosine kinase activity at 5 uM
How it was run: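 A431-derived full-length erbB-1 was preincubated with 5 µM nucleoside without ATP, then assayed with 10 µM [32P]ATP and poly(Glu,Tyr) at 25 °C for 10 min; a TCA-precipitate count gave the read-out. Reversibility was tested by treating with 1 mM dithiothreitol.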

[8] = biological target: T1, Epidermal growth factor receptor; assay: as §1; assay type: cell-based; conditions: A-431; how it was run: as §2
[9] = biological target: Receptor tyrosine-protein kinase erbB-2 (Homo sapiens, UniProt P04626); assay: Inhibition of human erbB-2 receptor tyrosine kinase
[10] = biological target: Insulin receptor (Homo sapiens) (UniProt P06213); assay: Inhibition of human insulin receptor tyrosine kinase at 50 uM (no effect)
[11] = Affinity for mouse cyclic-AMP dependent Ser/Thr Kinase
[12] = biological target: T1, Epidermal growth factor receptor; assay: Inhibition of erbB-1 receptor tyrosine kinase from A431 human epidermoid carcinoma cells; assay type: cell-based, A-431
How it was run: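 Full-length erbB-1 purified from A431 cell lysate by anti-EGF-receptor antibody affinity resin and eluted with EGF. Run at 25 °C for 10 min, stopped with TCA, precipitate counted by scintillation.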

| Kd [1] [µM] | T1/2 [2] [min] | KS [3] [µM] | Concentration [4] [µM] | kmax/KS [5] [M⁻¹ s⁻¹] | Concentration [6] [µM] | inhibition [7] [%] | kmax [8] [s⁻¹] | IC50 [9] [µM] | Concentration [10] [µM] | Kd [11] [µM] | IC50 [12] [µM] | SMILES |
| --- | --- | --- | --- | --- | --- | --- | --- | --- | --- | --- | --- | --- |
| 1 | 5 | 1 | 50 | 2000 | 50 | 70 | 0.0023 | 45 | 50 | – | – | Nc1ncnc2c1ncn2[C@@H]1O[C@H](CO)[C@@H](O)[C@H]1S |
| – | – | – | 50 | – | 50 | – | – | ~1600 | 50 | 35 | 195 | Nc1ncnc2c1ncn2[C@@H]1O[C@H](CO)[C@@H](O)[C@H]1O [ADENOSINE] |
| – | – | – | – | – | – | – | – | – | – | 10 | – | Nc1ncnc2c1ncn2[C@@H]1O[C@H](COP(=O)(O)OP(=O)(O)O)[C@@H](O)[C@H]1O [ADENOSINE DIPHOSPHATE] |

| SMILES | Kd [1] [µM] | T1/2 [2] [min] | KS [3] [µM] | Concentration [4] [µM] | kmax/KS [5] [M⁻¹ s⁻¹] | Concentration [6] [µM] | inhibition [7] [%] | kmax [8] [s⁻¹] | IC50 [9] [µM] | Concentration [10] [µM] | Kd [11] [µM] | IC50 [12] [µM] |
| --- | --- | --- | --- | --- | --- | --- | --- | --- | --- | --- | --- | --- |
| Nc1ncnc2c1ncn2[C@@H]1O[C@H](COP(=O)(O)OP(=O)(O)OP(=O)(O)O)[C@@H](O)[C@H]1O [ADENOSINE TRIPHOSPHATE] | – | – | – | – | – | – | – | – | – | – | 10 | – |
